Bioassay records deposited in PubChem BioAssay by several laboratories.
LANA-H2A inh: blocks KSHV LANA binding to histone H2A/H2B | AID 2629 | cell-free LANA-H2A/H2B peptide, fluorescence polarization | inhibition, % (no concentration beside the values) | 320,000 tested, 0.6% active | Q9QR71; in the data active = inhibition mostly above about 10%, no sharp cut-off; inactive = mostly below about 6.7%
Target sequence (Q9QR71 whole entry, looked up): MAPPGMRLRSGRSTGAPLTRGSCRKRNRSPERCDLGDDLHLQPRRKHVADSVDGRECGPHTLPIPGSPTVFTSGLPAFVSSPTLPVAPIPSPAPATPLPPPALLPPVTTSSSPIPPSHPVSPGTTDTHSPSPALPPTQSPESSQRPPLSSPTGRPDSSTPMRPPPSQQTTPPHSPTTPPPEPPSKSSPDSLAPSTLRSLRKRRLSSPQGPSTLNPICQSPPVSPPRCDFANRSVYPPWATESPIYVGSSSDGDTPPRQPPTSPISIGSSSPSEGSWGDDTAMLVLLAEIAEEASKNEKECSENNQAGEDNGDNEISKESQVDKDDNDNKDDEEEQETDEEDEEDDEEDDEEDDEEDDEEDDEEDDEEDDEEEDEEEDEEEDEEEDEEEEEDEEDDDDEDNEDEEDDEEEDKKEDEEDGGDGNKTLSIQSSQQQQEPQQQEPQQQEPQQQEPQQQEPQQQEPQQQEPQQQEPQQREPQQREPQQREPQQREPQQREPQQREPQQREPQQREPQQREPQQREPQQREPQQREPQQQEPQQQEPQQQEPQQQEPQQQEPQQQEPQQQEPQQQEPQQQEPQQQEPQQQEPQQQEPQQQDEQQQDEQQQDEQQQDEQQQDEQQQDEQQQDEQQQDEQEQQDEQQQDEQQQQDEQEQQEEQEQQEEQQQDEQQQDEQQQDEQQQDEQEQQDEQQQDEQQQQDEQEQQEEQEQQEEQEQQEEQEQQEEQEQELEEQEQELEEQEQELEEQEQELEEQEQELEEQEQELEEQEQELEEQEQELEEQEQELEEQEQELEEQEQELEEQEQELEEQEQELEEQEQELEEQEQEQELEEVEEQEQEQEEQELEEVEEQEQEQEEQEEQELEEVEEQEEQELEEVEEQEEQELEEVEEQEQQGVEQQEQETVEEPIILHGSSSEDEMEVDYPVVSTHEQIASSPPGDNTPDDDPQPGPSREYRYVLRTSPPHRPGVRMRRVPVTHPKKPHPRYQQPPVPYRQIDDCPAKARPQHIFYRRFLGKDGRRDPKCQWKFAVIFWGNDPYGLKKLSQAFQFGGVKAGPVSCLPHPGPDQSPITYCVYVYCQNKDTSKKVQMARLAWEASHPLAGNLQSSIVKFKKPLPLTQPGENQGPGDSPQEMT
GSK3beta inhib: inhibitors of human GSK3beta kinase; GST-GSK3beta kinase, ADP-Glo luminescence, 60 min; hits give low values; AID 2097; P49841; activity score (negative = inhibition), % at 10 µM; 300,000 tested, 0.038% active;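 active = more than half of replicate wells score below -50%, meaning over 50% inhibition versus plate controls; inconclusive = some replicates but at most half score below -50%; inactive = no replicate scores below -50%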;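 also: 0% = median DMSO wells and -100% = median GW8510 positive control wells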
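Test system – GST-tagged human GSK3beta kinase, cell-free · Incubation – 60 min enzyme reaction, room temperature · Signal – ADP-Glo luminescence · Also added – peptide substrate and ATP at 25 µM · Controls – DMSO neutral wells and GW8510 at 20 µM as positive · Buffer or medium – Tris/MgCl2 kinase buffer · Measure – Luminescence-derived activity versus plate DMSO and GW8510 wells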
GSK3A inh: inhibitors of human GSK-3 alpha kinase | P49840 | ADP-Glo luminescence, 60 min | inhibition, % at 10 µM | 320,000 tested, 0.1% active | AID 2650;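 active = more than half of replicates show inhibition above 20%; inconclusive = some but at most half of replicates above 20% inhibition; inactive = no replicate shows inhibition above 20%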;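 also: GST-tagged GSK-3 alpha with peptide substrate and 25 µM ATP; 0% = DMSO neutral wells and 100% = GW8510 positive control wells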
Hep lipid drop: modulators of hepatic lipid droplet formation | AML12 mouse hepatocytes, oleate lipid droplets, BODIPY imaging | inhibition, % at 6.5 µM | 240,000 tested, 0.4% active | AID 1656;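 active = lipid droplet intensity inhibited by at least 50%, with more than 500 cells counted; inconclusive = wells with under 300 cells, treated as cytotoxic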
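Assay system: AML12 mouse liver cells | Compound dosing: One dose, 6.5 µM compound | Read-out basis: Droplet intensity reduction, % inhibition | Measured by: Fluorescence imaging, 20x objective, two fields per well | Schedule: Overnight treatment with compound plus oleate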
STK33 kinase inh: blocks human STK33 kinase activity; Q9BYT3; purified STK33, MBP phosphorylation, ADP-Glo luminescence; inhibition, % at 10 µM; 320,000 tested, 0.073% active; AID 2661;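 active = inhibition at or above 25%, using the most active replicate where run in duplicate; inactive = inhibition below 25%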
TAG inh: reduces triacylglycerol accumulation in H9c2 cells | inhibition, % at 12.5 µM | Nile Red lipid (TAG) fluorescence; cells loaded with 200 µM oleic acid | 230,000 tested, 0.66% active;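 active = pattern-corrected inhibition of lipid staining of at least 50% with the nuclear-stain viability signal not falling by more than 50%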;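 also: 0% = DMSO wells and 100% = triacsin C control wells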
Hep lipid conf: hepatic lipid droplet formation inhibition, confirmed. shares compounds with Hep lipid drop. AML12 mouse hepatocytes, BODIPY lipid droplet imaging; droplets induced with 100 µM oleic acid. inhibition, % at 5.2 µM. 870 tested, 65% active. AID 463183;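 active = inhibition of lipid droplet metric at least 50%, with more than 300 cells in each of four replicates; inconclusive = wells under 300 cells, flagged as toxic or low count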;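 also: plate controls were DMSO with oleic acid for no effect and 5 µM Triacsin-C for full effect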
AML12 tox img: counter-screen for cytotoxicity in AML12 mouse hepatocytes; shares compounds with Hep lipid drop; DAPI nuclear morphology cytotoxicity imaging; hits give high values; cells fed 100 µM oleate overnight; z-score at 5 µM; 870 tested, 3% active; in the data active = z-score above about 6.3;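 also: compound exposure lasted overnight at 37 °C before fixation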
AML12 tox ATP: AML12 hepatocyte cytotoxicity, confirmed | shares compounds with Hep lipid drop | AML12 mouse hepatocyte viability, ATP luminescence; cells loaded with 100 µM oleic acid | cytotoxicity, % at 50 µM | 530 tested, under 10 active | AID 463219;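 active = cytotoxicity above 50% in each of four replicates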;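 also: compound exposure lasted overnight at 37 °C before the ATP read; 0% = DMSO-treated cells and 100% = wells with no cells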
H9c2 TAG conf: confirmation of triacylglycerol accumulation inhibitors. shares compounds with TAG inh. H9c2 lipid accumulation, Nile Red fluorescence; cells loaded with 200 µM oleic acid. inhibition, % at 12.5 µM. 990 tested, 71% active;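 active = mean inhibition across replicates of 40% or more; inactive = mean inhibition below 40%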;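 also: plate controls were DMSO only wells for no effect and Triacsin C treated wells for full effect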
* hit, by the source's call; ? = inconclusive; nt = no result shown. Only some compounds are listed: those with a hit (about 1.3% of all), similar ones and a draw of the others.

SMILES | LANA-H2A inh | GSK3beta inhib | GSK3A inh | Hep lipid drop | STK33 kinase inh | TAG inh | others
CCN1C(=O)C(=C2C=C(C)N(Cc3ccco3)C(C)=C2)C(=O)N(CC)C1=S | 6 | -2 | 55* | 10 | 4 | 6
C=C1C(=O)O[C@@H]2C[C@@H](C)[C@@H]3C=CC(=O)[C@@]3(C)[C@@H](O)[C@H]12 | -9 | 0 | 4 | -109 | 3 | 72*
Nc1cc(Cl)cc(C(=O)O)c1Cl | 38* | nt | 0 | nt | -1 | nt
Clc1ccc(N2CCNCC2)nn1 | 0 | 3 | -2 | 19 | -3 | 2
COC(COC(N)=O)C1=C(N2CC2)C(=O)C(C)=C(N2CC2)C1=O (stereo not drawn) | nt | nt | nt | nt | nt | 60*
CC(C)[C@H]1C(=O)N2CCC[C@H]2[C@]2(O)O[C@](NC(=O)[C@@H]3C=C4c5cccc6[nH]cc(c56)C[C@H]4N(C)C3)(C(C)C)C(=O)N12 | 11* | nt | 0 | 1 | 0 | -6
Oc1cc2c(cc1O)[C@H]1c3ccccc3CN[C@@H]1CC2 | 1 | -2 | 8 | 1 | 28* | nt
COC(=O)C1=C(c2cc3ccccc3s2)C[C@@H]2CC[C@H]1N2C(=O)N1CCOCC1 | 2 | 0 | -1 | nt | -2 | 52* | H9c2 TAG conf=45*
COC(=O)C1=C(c2ccc(F)cc2OCc2ccccc2)C[C@@H]2CC[C@H]1N2C(=O)N1CCCC1 | -3 | nt | -2 | nt | 0 | 8
O=C1CN=C(c2ccccc2)c2c(sc3c2CCCC3)N1 | -2 | -27 | 56* | -4 | -1 | -46
CC1CCN(CC#CCOc2ccc(Cl)cc2)CC1 | 1 | 3 | nt | -4 | nt | -9
Nc1cc(Cl)c2nonc2c1[N+](=O)[O-] | -2 | nt | 7 | 113* | 3 | nt | Hep lipid conf=-21;AML12 tox img=2.5
CCCCn1c(N)c(C(=O)NCc2cccs2)c2nc3ccccc3nc21 | -6 | 0 | -1 | nt | -2 | 67* | H9c2 TAG conf=1
COC(=O)C1C(O)C(C)C(O)C(C)/C=C\C=C(/C)C(=O)Nc2c(C)c(OC(C)=O)c3c(c2O)C(=O)C(C)=C2OCOC(=C23)/C(C)=C/C(C)(O)C(O)C(C)C1O (stereo not drawn) | -3 | -4 | -2 | 5 | 1 | nt
c1cc(CCN2CCCC2)ccn1 | 3 | 1 | 1 | 10 | 1 | -5
COC(=O)C1=C(c2ccccc2OCc2ccccc2)C[C@@H]2CC[C@H]1N2C(=O)NCc1ccc(OC)c(OC)c1 | 0 | nt | -1 | nt | 0 | 56* | H9c2 TAG conf=28
Cc1cccc(CN2CCCN(Cc3ccc(Cl)cc3)S2(=O)=O)c1 | 0 | 2 | -3 | 14 | -1 | nt
O=C(Nc1ccc(F)cc1F)c1cccnc1Oc1cccc(C(F)(F)F)c1 | -1 | 1 | 0 | nt | -1 | nt
CCC(=NCCCn1ccnc1)c1c(O)n(-c2ccccc2)c(=O)[nH]c1=O | -5 | -1 | 29 | nt | -2 | 13
NC(N)=N/N=C/c1cn(-c2ccccc2)nc1-c1cccs1 | -5 | 1 | 11 | 6 | 4 | 124*
CC(C)[C@@]1(NC(=O)[C@@H]2C=C3c4cccc5[nH]cc(c45)C[C@H]3N(C)C2)O[C@@]2(O)[C@@H]3CCCN3C(=O)[C@H](Cc3ccccc3)N2C1=O | nt | nt | nt | 11 | nt | nt
COc1ccc(C(=O)C2CCCN(C3CSCCSC3)C2)cc1OC (stereo not drawn) | -1 | 3 | -2 | 4 | -1 | -14
CC(C)OCCCNC(=O)c1c(N)n(CC2CCCO2)c2nc3ccccc3nc12 (stereo not drawn) | 0 | -6 | 7 | 51* | 2 | nt | Hep lipid conf=60;AML12 tox img=-0.59;AML12 tox ATP=2
O=P(O)(O)CN1CCNCCN(CP(=O)(O)O)CCNCC1 | nt | nt | nt | nt | nt | 57* | H9c2 TAG conf=63*
CCOC(=O)C(NC(=O)CC)(Nc1ccc(C(O)(C(=O)OCC)C(F)(F)F)cc1C)C(F)(F)F (stereo not drawn) | 4 | 0 | -2 | nt | -2 | 55* | H9c2 TAG conf=23
SMILES | LANA-H2A inh | GSK3beta inhib | GSK3A inh | Hep lipid drop | STK33 kinase inh | TAG inh | others
O=c1c2ccccc2nc(-c2cccs2)n1-c1ccccc1 | 4 | -1 | 2 | nt | -2 | 3
NC(=S)c1cn(C2OC(CO)C(O)C2O)c2ncnc(N)c12 (stereo not drawn) | -2 | -52* | 64* | ? | 67* | nt
CCOC(=O)C1=C(N)Oc2cc(C)oc(=O)c2C12C(=O)N1c3c(cccc32)C(C)CC1(C)C (stereo not drawn) | 33* | -4 | -2 | -1 | -1 | nt
COc1cc(C)c(CN2CC=C(c3ccc(F)cc3)CC2)cc1C | -1 | -2 | 0 | 5 | -2 | -18
COC1CC(OC2CCC3(C)C(CCC4C3CCC3(C)C(C5=CC(=O)OC5)C(OC(C)=O)CC43O)C2)OC(C)C1OC1OC(COC2OC(CO)C(O)C(O)C2O)C(O)C(O)C1O (stereo not drawn) | -3 | -4 | -1 | 2 | 0 | nt
CCc1nnc(NC(=O)CCc2nc(C3=CCN(C)CC3)no2)s1 | 4 | 0 | 1 | nt | 2 | -17
CCC(=NCc1cc(OC)cc(OC)c1)c1c(O)n(C2CCCCC2)c(=O)[nH]c1=O | 4 | 0 | 2 | 1 | -2 | 2
COC1=C(C)C(=O)C2=C(C1=O)C(CO)N1C(C#N)C3CC4C(C1C2N1CCOC41)N3C (stereo not drawn) | nt | nt | nt | nt | nt | 83*
COc1ccc(C(=O)OC2C[C@H]3CC[C@@H](C2)N3O)cc1OC (stereo partly drawn) | 0 | 0 | -1 | 27 | 0 | nt
COc1ccc(C(=O)N2CCC3(CC2)OCCO3)cc1 | 0 | -1 | -1 | 25 | -2 | nt
